Broadly, the IC50 is the concentration that inhibits the measured activity by half. By EC50 is commonly meant the concentration needed to bring the measured effect to its halfway point.

Molecules are shown by their SMILES.

These results are taken from ChEMBL document CHEMBL1949507, “Synthesis and biological evaluation of [6]-gingerol analogues as transient receptor potential channel TRPV1 and TRPA1 modulators” (Bioorg Med Chem Lett, 2012).

Holding throughout (assay type): functional, cell-based
Assay [1] addresses T1, Transient receptor potential cation channel subfamily V member 1 (Homo sapiens, UniProt Q8NER1). The assay is described as follows: Agonist activity at human TRPV1 ion channel expressed in HEK293 cells assessed as calcium influx by fluo-4-Am-based fluorimetry relative to ionomycin.
Assay [2] addresses T1, Transient receptor potential cation channel subfamily V member 1. The assay is described as follows: Antagonist activity at human TRPV1 ion channel expressed in HEK293 cells assessed as inhibition of capsaicin-induced calcium influx incubated for 5 mins prior to capsicin-induction by fluo-4-AM-based fluorimetry. The gist of the method: (§1)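 Stably transfected HEK293 (human TRPV1 or rat TRPA1) were loaded with Fluo-4-AM, washed in Tyrode's buffer and read by spectrofluorimetry (ex 488/em 516 nm). […] Inhibition of the agonist-evoked [Ca2+]i rise was recorded, giving IC50.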

Assay [3] addresses Transient receptor potential cation channel subfamily A member 1 (Rattus norvegicus) (UniProt Q6RI86). The assay is described as follows: Agonist activity at rat TRPA1 ion channel expressed in HEK293 cells assessed as calcium influx by fluo-4-Am-based fluorimetry relative to allyl isothiocyanate.
Assay [4] has as its target T1, Transient receptor potential cation channel subfamily V member 1. The assay is described as follows: Agonist activity at human TRPV1 ion channel expressed in HEK293 cells assessed as calcium influx by fluo-4-Am-based fluorimetry.
The target in assay [5] is T2, Transient receptor potential cation channel subfamily A member 1 (Rattus norvegicus, UniProt Q6RI86). Description: Antagonist activity at rat TRPA1 ion channel expressed in HEK293 cells assessed as inhibition of AITC-induced calcium influx incubated for 5 mins prior to AITC-induction by fluo-4-AM-based fluorimetry. An outline of the steps: as §1
T2 sequence (Q6RI86 whole entry): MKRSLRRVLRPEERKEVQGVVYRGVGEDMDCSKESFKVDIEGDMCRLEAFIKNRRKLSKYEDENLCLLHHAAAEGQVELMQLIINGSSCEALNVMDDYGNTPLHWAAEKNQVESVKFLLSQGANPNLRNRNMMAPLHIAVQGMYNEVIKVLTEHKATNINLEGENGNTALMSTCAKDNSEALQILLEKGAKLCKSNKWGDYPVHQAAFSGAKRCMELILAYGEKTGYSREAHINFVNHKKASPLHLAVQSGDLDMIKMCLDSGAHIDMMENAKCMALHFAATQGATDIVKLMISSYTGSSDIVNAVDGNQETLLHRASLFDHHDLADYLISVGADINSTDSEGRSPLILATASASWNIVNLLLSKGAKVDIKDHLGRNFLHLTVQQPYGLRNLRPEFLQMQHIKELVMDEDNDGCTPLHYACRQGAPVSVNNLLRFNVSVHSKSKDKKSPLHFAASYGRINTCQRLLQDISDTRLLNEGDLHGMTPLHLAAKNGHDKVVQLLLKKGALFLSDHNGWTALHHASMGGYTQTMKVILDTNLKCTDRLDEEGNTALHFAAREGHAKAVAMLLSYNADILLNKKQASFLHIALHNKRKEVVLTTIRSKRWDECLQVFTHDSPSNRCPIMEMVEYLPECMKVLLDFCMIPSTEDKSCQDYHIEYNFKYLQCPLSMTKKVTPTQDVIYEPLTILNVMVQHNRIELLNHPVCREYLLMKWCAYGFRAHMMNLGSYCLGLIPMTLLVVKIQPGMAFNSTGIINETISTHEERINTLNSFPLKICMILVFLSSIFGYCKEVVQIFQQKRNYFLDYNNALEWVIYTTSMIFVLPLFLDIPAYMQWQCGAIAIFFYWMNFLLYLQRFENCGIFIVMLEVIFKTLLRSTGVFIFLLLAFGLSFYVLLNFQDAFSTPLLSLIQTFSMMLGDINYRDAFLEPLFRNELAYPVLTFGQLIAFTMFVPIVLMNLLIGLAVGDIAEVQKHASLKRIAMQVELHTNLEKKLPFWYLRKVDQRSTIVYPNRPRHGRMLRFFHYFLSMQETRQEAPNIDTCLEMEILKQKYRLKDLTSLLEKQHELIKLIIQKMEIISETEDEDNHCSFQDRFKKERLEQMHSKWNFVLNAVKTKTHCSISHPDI
Assay [6] addresses T2, Transient receptor potential cation channel subfamily A member 1. Description: Agonist activity at rat TRPA1 ion channel expressed in HEK293 cells assessed as calcium influx by fluo-4-Am-based fluorimetry.
The target of assay [7] is Transient receptor potential cation channel subfamily A member 1 (Rattus norvegicus) (UniProt Q6RI86). Description: Agonist activity at rat TRPA1 ion channel expressed in HEK293 cells assessed as calcium influx by fluo-4-Am-based fluorimetry relative to ionomycin. An outline of the steps:
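HEK293 cells stably transfected with rat TRPA1 cDNA, loaded with Fluo-4-AM in EMEM, washed twice in Tyrode's buffer and read in a spectrofluorimeter cuvette (ex 488 nm, em 516 nm). [Ca2+]i was measured before and after adding various concentrations of test compound. Responses in non-transfected wild-type HEK293 cells served as baseline and were subtracted from transfected-cell values.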

T1 sequence (Q8NER1 whole entry): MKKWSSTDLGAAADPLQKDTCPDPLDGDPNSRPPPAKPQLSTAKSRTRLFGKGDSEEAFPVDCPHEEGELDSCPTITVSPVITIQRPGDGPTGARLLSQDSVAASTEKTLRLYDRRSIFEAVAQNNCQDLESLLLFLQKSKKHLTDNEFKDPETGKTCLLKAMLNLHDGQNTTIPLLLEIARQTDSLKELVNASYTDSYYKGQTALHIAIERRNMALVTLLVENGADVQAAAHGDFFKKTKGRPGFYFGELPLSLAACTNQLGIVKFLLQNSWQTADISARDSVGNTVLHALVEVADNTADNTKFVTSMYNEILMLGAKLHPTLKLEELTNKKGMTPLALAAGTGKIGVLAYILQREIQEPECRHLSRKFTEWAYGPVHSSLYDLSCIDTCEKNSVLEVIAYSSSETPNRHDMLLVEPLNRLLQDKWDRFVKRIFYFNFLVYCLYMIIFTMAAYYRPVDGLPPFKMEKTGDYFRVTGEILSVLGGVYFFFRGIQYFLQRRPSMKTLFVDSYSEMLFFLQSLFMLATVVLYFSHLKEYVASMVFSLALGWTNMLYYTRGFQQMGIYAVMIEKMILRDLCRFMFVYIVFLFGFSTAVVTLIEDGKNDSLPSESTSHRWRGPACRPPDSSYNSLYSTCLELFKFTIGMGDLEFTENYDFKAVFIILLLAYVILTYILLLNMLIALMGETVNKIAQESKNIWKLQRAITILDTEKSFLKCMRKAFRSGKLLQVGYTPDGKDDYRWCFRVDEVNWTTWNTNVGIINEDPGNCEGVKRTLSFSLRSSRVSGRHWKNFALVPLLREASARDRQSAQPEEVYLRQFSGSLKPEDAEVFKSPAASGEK
Chain of Transient receptor potential cation channel subfamily A member 1 (Rattus norvegicus) (Q6RI86 whole entry): as the sequence (Q6RI86 whole entry) above

With `CC(C)c1cc(CCC(=O)CC(O)Cc2ccccc2)cc(C(C)C)c1O` (stereo not given), the Efficacy in assay [1] and in assay [3] was less than 10% each time. In addition, the IC50 in assay [2] is more than 50 µM.

Consider `COc1cc(CCC(=O)CC(O)Cc2ccccc2)ccc1O` (stereo not given), for which the Efficacy in assay [1] was 56.9%; in assay [3] it was less than 10%. In addition, the EC50 in assay [4] turned out to be 14.3 µM. Further, the IC50 is 13.2 µM in assay [2] and 97.8 µM in assay [5].

Turning to `CCCCCC(O)CC(=O)CCc1ccc2c(c1)OCO2` (stereo not given), the Efficacy in assay [1] and in assay [3] was less than 10% in each case. In addition, the IC50 in assay [2] and in assay [5] was more than 100 µM each time.

On to `CCCCCC(O)CC(=O)CCc1cc(C(C)C)c(O)c(C(C)C)c1` (stereo not given), for which the figures for the Efficacy in assay [1] and in assay [3] were less than 10% and 63.6%, respectively. In addition, the EC50 in assay [6] came to 2.1 µM. Moreover, the IC50 in assay [2] was more than 50 µM; in assay [5] it was 2.8 µM.

Consider `CCCCC/C=C/C(=O)CCc1ccc(O)c(OC)c1` [SHOGAOL], for which the results for the Efficacy in assay [1] and in assay [3] were 79.2% and 91.1%, respectively. Also, the 50% effective concentration (EC50) in assay [6] was found to be 16 µM; in assay [4], 0.32 µM. For the same molecule, the IC50 in assay [2] worked out at 0.29 µM; in assay [5], 16.7 µM.

Take `O=C(CCc1ccc2c(c1)OCO2)CC(O)Cc1ccccc1` (stereo not given): the Efficacy in assay [1] was less than 10%; in assay [3], 16.5%. In addition, the IC50 in assay [2] was more than 50 µM; in assay [5] it was 14.4 µM.

On to `C=CCN=C=S`, for which the Efficacy in assay [7] was 41.8%.

Regarding `CC(C)c1cc(CCC(=O)CC(O)CCCCCCc2ccccc2)cc(C(C)C)c1O` (stereo not given), the Efficacy in assay [1] and in assay [3] was less than 10% in each case. The IC50 is more than 10 µM in assay [2] and 11.1 µM in assay [5].

Consider `O=C(CCc1ccccc1)CC(O)CCCCCCc1ccccc1` (stereo not given), for which the Efficacy in assay [1] and in assay [3] was less than 10% throughout. Further, the IC50 in assay [2] is more than 10 µM.

Take `COc1cc(CCC(=O)CC(O)CCCCCCc2ccccc2)ccc1O` (stereo not given): the Efficacy is 60% in assay [1] and less than 10% in assay [3]. Also, the EC50 in assay [4] came out at 0.11 µM. For the same molecule, the IC50 in assay [2] was found to be 0.11 µM; in assay [5], 38.2 µM.

As to `O=C(CCc1ccc(O)cc1)CC(O)Cc1ccccc1` (stereo not given), the values for the Efficacy in assay [1] and in assay [3] were 10.8% and 131%, respectively. Besides, the EC50 in assay [6] amounted to 10.7 µM; in assay [4], 1 µM. Besides, the IC50 in assay [2] is 33.5 µM; in assay [5], 35.1 µM.

For `O=C(CCc1ccccc1)CC(O)Cc1ccccc1` (stereo not given), the values for the Efficacy in assay [1] and in assay [3] were less than 10% and 17.5%, respectively. For the same molecule, the IC50 is more than 50 µM in assay [2] and 4.5 µM in assay [5].

As for `Cc1cc(O)c(C(C)C)cc1CCC(=O)CC(O)CCCCCCc1ccccc1` (stereo not given), the Efficacy is 33.5% in assay [1] and 163% in assay [3]. The EC50 is 22.1 µM in assay [6] and 0.5 µM in assay [4]. The 50% inhibitory concentration (IC50) is 1.3 µM in assay [2] and 14.3 µM in assay [5].

Turning to `CCCCCC(O)CC(=O)CCc1ccccc1` (stereo not given), the Efficacy in assay [1] and in assay [3] was less than 10% throughout. Also, the IC50 in assay [2] is more than 50 µM; in assay [5], 56.1 µM.

For the molecule `O=C(CCc1ccc(O)cc1)CC(O)CCCCCCc1ccccc1` (stereo not given), the Efficacy in assay [1] was 43%; in assay [3], less than 10%. Moreover, the EC50 in assay [4] was found to be 14.6 µM. The IC50 in assay [2] amounted to 9.4 µM; in assay [5], 15.8 µM.

As for `COc1cc(CNC(=O)CCCC/C=C/C(C)C)ccc1O`, in assay [3], the Efficacy was found to be 100%.

On to `O=C(/C=C/CCCCCCc1ccccc1)CCc1ccc(O)cc1`, for which the Efficacy in assay [1] came out at 19.7%; in assay [3] it was 89.2%. The EC50 in assay [6] was 2.2 µM; in assay [4], 0.1 µM. In addition, the figures for the IC50 in assay [2] and in assay [5] were 1.2 µM and 2.3 µM, respectively.

As to `Cc1cc(O)c(C(C)C)cc1CCC(=O)CC(O)Cc1ccccc1` (stereo not given), the Efficacy in assay [1] is less than 10%; in assay [3], 51.3%. Further, in assay [6], the EC50 was 3.5 µM. For the same molecule, the IC50 is 35.3 µM in assay [2] and 39.7 µM in assay [5].

As for `CCCCCC(O)CC(=O)CCc1ccc(O)c(OC)c1` (racemic), the Efficacy in assay [1] came out at 51.4%; in assay [3], 11.4%. Also, the EC50 in assay [6] was determined as 10.4 µM; in assay [4], 3.3 µM. The IC50 was 5 µM in assay [2] and more than 100 µM in assay [5].

`CCCCCC(O)CC(=O)CCc1ccc(O)cc1` (stereo not given): the figures for the Efficacy in assay [1] and in assay [3] were 23.6% and 114%, respectively. Further, the EC50 worked out at 8.4 µM in assay [6] and 1.2 µM in assay [4]. Further, the IC50 in assay [2] worked out at 10.5 µM; in assay [5], 22.6 µM.

Regarding `O=C(CCc1ccc2c(c1)OCO2)CC(O)CCCCCCc1ccccc1` (stereo not given), the IC50 in assay [2] was more than 10 µM.

Take `CCCCCC(O)CC(=O)CCc1cc(C(C)C)c(O)cc1C` (stereo not given): the Efficacy was less than 10% in assay [1] and 78.2% in assay [3]. Moreover, in assay [6], the EC50 was 1.1 µM. In addition, the IC50 in assay [2] turned out to be 4.8 µM; in assay [5], 3.9 µM.
